Laboratory results as given in ChEMBL document CHEMBL4689842, “EUbOPEN Chemogenomics Library wave 1” (2021).

Test system: HEK-293T
Assay: Multiplex assay against HEK293T;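 as to Population Tubulin-Different-Phenotype (%): share of the cells with healthy nuclei that show this phenotype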
Type: toxicity, cell-based
Details: human
Procedure, shortened: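 Values for tubulin, mitochondrial-mass and membrane-permeability phenotypes are per cents of cells with healthy nuclei. These cells were identified by CellPathfinder machine-learning gating of live cells that had been stained at seeding with Hoechst33342, BioTracker Green Microtubule Cytoskeleton Dye, MitoTracker Red and Annexin V Alexa Fluor 680 and imaged on a CQ1 microscope at 37°C and 5% CO2 after compound addition. The gating first set Hoechst high-intensity objects apart from normal cells, then split normal cells into healthy, pyknosed or fragmented nuclei, and pyknosed cells into mitotic or apoptotic.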

[1] = 12 h, 1 µM, compound concentration 1 uM, replicate 1
[2] = 12 h, 1 µM, compound concentration 1 uM, replicate 2
[3] = 12 h, 10 µM, compound concentration 10 uM, replicate 1
[4] = 12 h, 10 µM, compound concentration 10 uM, replicate 2
[5] = 24 h, 1 µM, compound concentration 1 uM, replicate 1
[6] = 24 h, 1 µM, compound concentration 1 uM, replicate 2
[7] = 24 h, 10 µM, compound concentration 10 uM, replicate 1
[8] = 24 h, 10 µM, compound concentration 10 uM, replicate 2
[9] = 48 h, 1 µM, compound concentration 1 uM, replicate 1
[10] = 48 h, 1 µM, compound concentration 1 uM, replicate 2
[11] = 48 h, 10 µM, compound concentration 10 uM, replicate 1
[12] = 48 h, 10 µM, compound concentration 10 uM, replicate 2

In the case of `O=C(c1cc2c(cc1F)OC(c1ccc(F)cc1)(c1ccc(Cl)cc1Cl)O2)N1CCOCC1` (centres undefined), the “Population Apoptotic (%)” value [1] is reported as 45%, the “Population Fragmented Nuclei (%)” value [1] is reported as 17% and the “Population Healthy Nuclei (%)” value [1] is reported as 37%. The “Population Hoechst High Intensity Objects (%)” value [1] was 12%, the “Population Membrane Permeable-Phenotype (%)” value [1] was 1% and the “Population Mitochondria Different-Phenotype (%)” value [1] was 87%. The “Population Mitotic Cells (%)” value [1] was 54%, the “Population Normal (%)” value [1] was 87% and the “Population Pyknosed Nuclei (%)” value [1] was 44%. For the same compound, the “Population Tubulin-Different-Phenotype (%)” value [1] was 54%, the “Total Cell Count” value [1] was 214 and the “Population Apoptotic (%)” value [2] was 16%. The “Population Fragmented Nuclei (%)” value [2] was 5%, the “Population Healthy Nuclei (%)” value [2] was 35% and the “Population Hoechst High Intensity Objects (%)” value [2] was 5%. For the same compound, the “Population Membrane Permeable-Phenotype (%)” value [2] was 3%, the “Population Mitochondria Different-Phenotype (%)” value [2] was 24% and the “Population Mitotic Cells (%)” value [2] was 84%. For the same compound, the “Population Normal (%)” value [2] was 94%, the “Population Pyknosed Nuclei (%)” value [2] was 59% and the “Population Tubulin-Different-Phenotype (%)” value [2] was 23%. The “Total Cell Count” value [2] was 268, the “Population Apoptotic (%)” value [3] was 64% and the “Population Fragmented Nuclei (%)” value [3] was 10%. For the same compound, the “Population Healthy Nuclei (%)” value [3] was 17%, the “Population Hoechst High Intensity Objects (%)” value [3] was 17% and the “Population Membrane Permeable-Phenotype (%)” value [3] was 0%. The “Population Mitochondria Different-Phenotype (%)” value [3] was 94%, the “Population Mitotic Cells (%)” value [3] was 35% and the “Population Normal (%)” value [3] was 82%. For the same compound, the “Population Pyknosed Nuclei (%)” value [3] was 72%, the “Population Tubulin-Different-Phenotype (%)” value [3] was 97% and the “Total Cell Count” value [3] was 264. For the same compound, the “Population Apoptotic (%)” value [4] was 54%, the “Population Fragmented Nuclei (%)” value [4] was 8% and the “Population Healthy Nuclei (%)” value [4] was 8%. For the same compound, the “Population Hoechst High Intensity Objects (%)” value [4] was 9%, the “Population Mitochondria Different-Phenotype (%)” value [4] was 58% and the “Population Mitotic Cells (%)” value [4] was 45%. For the same compound, the “Population Normal (%)” value [4] was 90%, the “Population Pyknosed Nuclei (%)” value [4] was 82% and the “Population Tubulin-Different-Phenotype (%)” value [4] was 83%. For the same compound, the “Total Cell Count” value [4] was 153, the “Population Apoptotic (%)” value [5] was 48% and the “Population Fragmented Nuclei (%)” value [5] was 15%. For the same compound, the “Population Healthy Nuclei (%)” value [5] was 34%, the “Population Hoechst High Intensity Objects (%)” value [5] was 15% and the “Population Membrane Permeable-Phenotype (%)” value [5] was 0%. The “Population Mitochondria Different-Phenotype (%)” value [5] was 79%, the “Population Mitotic Cells (%)” value [5] was 51% and the “Population Normal (%)” value [5] was 84%. The “Population Pyknosed Nuclei (%)” value [5] was 50%, the “Population Tubulin-Different-Phenotype (%)” value [5] was 43% and the “Total Cell Count” value [5] was 216. For the same compound, the “Population Apoptotic (%)” value [6] was 14%, the “Population Fragmented Nuclei (%)” value [6] was 3% and the “Population Healthy Nuclei (%)” value [6] was 60%. For the same compound, the “Population Hoechst High Intensity Objects (%)” value [6] was 3%, the “Population Membrane Permeable-Phenotype (%)” value [6] was 1% and the “Population Mitochondria Different-Phenotype (%)” value [6] was 36%. The “Population Mitotic Cells (%)” value [6] was 85%, the “Population Normal (%)” value [6] was 96% and the “Population Pyknosed Nuclei (%)” value [6] was 35%. For the same compound, the “Population Tubulin-Different-Phenotype (%)” value [6] was 39%, the “Total Cell Count” value [6] was 330 and the “Population Fragmented Nuclei (%)” value [7] was 11%. The “Population Healthy Nuclei (%)” value [7] was 19%, the “Population Hoechst High Intensity Objects (%)” value [7] was 16% and the “Population Membrane Permeable-Phenotype (%)” value [7] was 2%. The “Population Mitochondria Different-Phenotype (%)” value [7] was 86%, the “Population Normal (%)” value [7] was 83% and the “Population Pyknosed Nuclei (%)” value [7] was 68%. For the same compound, the “Population Tubulin-Different-Phenotype (%)” value [7] was 95%, the “Total Cell Count” value [7] was 274 and the “Population Apoptotic (%)” value [8] was 53%. For the same compound, the “Population Fragmented Nuclei (%)” value [8] was 9%, the “Population Healthy Nuclei (%)” value [8] was 13% and the “Population Hoechst High Intensity Objects (%)” value [8] was 7%. For the same compound, the “Population Membrane Permeable-Phenotype (%)” value [8] was 10%, the “Population Mitochondria Different-Phenotype (%)” value [8] was 63% and the “Population Mitotic Cells (%)” value [8] was 46%. For the same compound, the “Population Normal (%)” value [8] was 92%, the “Population Pyknosed Nuclei (%)” value [8] was 77% and the “Population Tubulin-Different-Phenotype (%)” value [8] was 89%. For the same compound, the “Total Cell Count” value [8] was 154, the “Population Apoptotic (%)” value [9] was 57% and the “Population Fragmented Nuclei (%)” value [9] was 16%. The “Population Healthy Nuclei (%)” value [9] was 44%, the “Population Hoechst High Intensity Objects (%)” value [9] was 18% and the “Population Membrane Permeable-Phenotype (%)” value [9] was 0%. The “Population Mitochondria Different-Phenotype (%)” value [9] was 48%, the “Population Mitotic Cells (%)” value [9] was 42% and the “Population Normal (%)” value [9] was 81%. The “Population Pyknosed Nuclei (%)” value [9] was 38%, the “Population Tubulin-Different-Phenotype (%)” value [9] was 40% and the “Total Cell Count” value [9] was 232. The “Population Apoptotic (%)” value [10] was 22%, the “Population Fragmented Nuclei (%)” value [10] was 5% and the “Population Healthy Nuclei (%)” value [10] was 76%. The “Population Hoechst High Intensity Objects (%)” value [10] was 3%, the “Population Membrane Permeable-Phenotype (%)” value [10] was 2% and the “Population Mitochondria Different-Phenotype (%)” value [10] was 11%. For the same compound, the “Population Mitotic Cells (%)” value [10] was 77%, the “Population Normal (%)” value [10] was 96% and the “Population Pyknosed Nuclei (%)” value [10] was 18%. For the same compound, the “Population Tubulin-Different-Phenotype (%)” value [10] was 29%, the “Total Cell Count” value [10] was 557 and the “Population Apoptotic (%)” value [11] was 53%. The “Population Fragmented Nuclei (%)” value [11] was 16%, the “Population Healthy Nuclei (%)” value [11] was 26% and the “Population Hoechst High Intensity Objects (%)” value [11] was 10%. For the same compound, the “Population Membrane Permeable-Phenotype (%)” value [11] was 19%, the “Population Mitochondria Different-Phenotype (%)” value [11] was 33% and the “Population Mitotic Cells (%)” value [11] was 46%. For the same compound, the “Population Normal (%)” value [11] was 89%, the “Population Pyknosed Nuclei (%)” value [11] was 57% and the “Population Tubulin-Different-Phenotype (%)” value [11] was 87%. For the same compound, the “Total Cell Count” value [11] was 264, the “Population Apoptotic (%)” value [12] was 58% and the “Population Fragmented Nuclei (%)” value [12] was 8%. For the same compound, the “Population Healthy Nuclei (%)” value [12] was 24%, the “Population Hoechst High Intensity Objects (%)” value [12] was 8% and the “Population Membrane Permeable-Phenotype (%)” value [12] was 25%. The “Population Mitochondria Different-Phenotype (%)” value [12] was 61%, the “Population Mitotic Cells (%)” value [12] was 41% and the “Population Normal (%)” value [12] was 91%. For the same compound, the “Population Pyknosed Nuclei (%)” value [12] was 66%, the “Population Tubulin-Different-Phenotype (%)” value [12] was 83% and the “Total Cell Count” value [12] was 158.
